Entries after “also recorded” stand apart in the source; their conditions may differ.
How the values were obtained:
U-937, lymphoma = test: IC50 determination for non-adherent cells using MTS, U-937; assay type: cell-based, human; settings: for IC50: read-out: IC50 U-937, MTS
HeLa, cervical carcinoma = test: IC50 determination for adherent cells using SRB, HeLa; assay type: cell-based, human; settings: read-out: IC50 HeLa, 48-hour exposure
[1] = system: A549, non-small cell lung carcinoma; test: IC50 determination for adherent cells using SRB, A549; assay type: cell-based, human; settings: read-out: IC50 A549, 48-hour exposure
BT549, breast carcinoma = test: IC50 determination for adherent cells using SRB, BT549; assay type: cell-based, human; settings: for IC50: read-out: IC50 BT549, SRB
[2] = system: IMR90, immortalized lung fibroblasts; test: IC50 determination for adherent cells using SRB, IMR90; assay type: cell-based, human; settings: read-out: IC50 IMR90, 48-hour exposure, immortalized normal cell line
[3] = system: human cell lines U-937, HeLa, A549, BT549, IMR90; test: 48-hour cell death panel; assay type: cell-based; settings: for activity against the cell lines of Table 3 (in words): 48-hour exposure, concentrations up to 10 μM
Outline: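 Adherent lines seeded at 5,000 (HeLa) or 2,000 (A549, BT549, IMR90) cells/well and attached 2–3 h, in RPMI-1640 or, for IMR90, EMEM, each with 10% FBS. Test compound at 1 nM–10 μM on a half-log scale, in triplicate with 1% DMSO final, for 48 h continuous at 37 °C and 5% CO2. Cells fixed in cold 10% TCA and stained with SRB; dye read at 510 nm. IC50 from ≥3 independent experiments.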

[4] = system: CEM, acute lymphoblastic leukemia; test: IC50 determination using MTS, CEM; assay type: cell-based, human; settings: read-out: IC50 CEM, 48-hour
[5] = system: Jurkat, acute T-cell leukemia; test: IC50 determination using MTS, Jurkat; assay type: cell-based, human; settings: read-out: IC50 Jurkat, 48-hour
[6] = system: Daudi, Burkitt’s lymphoma; test: IC50 determination using MTS, Daudi; assay type: cell-based, human; settings: read-out: IC50 Daudi, 48-hour
[7] = system: HL-60, acute promyelocytic leukemia; test: IC50 determination using MTS, HL-60; assay type: cell-based, human; settings: read-out: IC50 HL-60, 48-hour
CA46, Burkitt’s lymphoma = test: IC50 determination using MTS, CA46; assay type: cell-based, human; settings: read-out: IC50 CA46, 48-hour
human erythrocytes = test: Hemolysis assay using human erythrocytes; assay type: cell-based
U-937 cells [8] = test: Western blot analysis of procaspase-3 and PARP-1 cleavage; assay type: cell-based, human; settings: 24 hours; 2×, 4×, 6× the 48-hour IC50
U-937 cells [9] = test: Apoptosis with Annexin V-FITC and propidium iodide; assay type: cell-based, human; settings: 21 hours; 4× and 6× the 48-hour IC50
U-937 cells [10] = test: Cell cycle arrest in thymidine-synchronized cells; assay type: cell-based, human; settings: synchronized U-937 cells, 16 hours
[11] = system: tubulin dynamics in HeLa cells; test: Tubulin confocal microscopy; assay type: cell-based, human; settings: 16 hours
[12] = system: glycogen synthase kinase-3β; settings: cited from earlier work
cells = settings: cited from earlier work
[13] = system: multiple tumor cell lines; settings: cited from earlier work
[14] = mice, in vivo; cited from earlier work
anthropods = settings: cited from earlier work

| IC50 (U-937, lymphoma; 48-hour exposure) | IC50 (HeLa, cervical carcinoma) | IC50 [1] | IC50 (BT549, breast carcinoma; 48-hour exposure) | IC50 [4] | IC50 [5] | IC50 [6] | IC50 [7] | IC50 (CA46, Burkitt’s lymphoma) | Molecule | IC50 [2] | activity against the cell lines of Table 3 (in words) [3] | also measured |
| --- | --- | --- | --- | --- | --- | --- | --- | --- | --- | --- | --- | --- |
| > 10 µM | > 10 µM | > 10 µM | > 10 µM |  |  |  |  |  | COC1NC(=O)c2ccc(Br)n2C1Cc1c[nH]c(=O)n1C (single isomer, unassigned; (+)) [(+)-39, (+)-O-methyl-pre-agelastatin A] | > 10 µM | none |  |
| > 10 µM | > 10 µM | > 10 µM | > 10 µM |  |  |  |  |  | COC1NC(=O)c2ccc(Br)n2C1Cc1c[nH]c(=O)[nH]1 (single isomer, unassigned; (+)) [(+)-53, (+)-O-methyl-pre-agelastatin D] | > 10 µM | none |  |
| > 10 µM | > 10 µM | > 10 µM | > 10 µM | 2.1 ± 1.3 µM | 5.31 ± 0.35 µM | 7.2 ± 2.9 µM | > 10 µM | > 10 µM | CN1C(=O)N[C@@]2(O)[C@@H]3NC(=O)c4ccc(Br)n4[C@@H]3C[C@@]12O [(−)-3, (−)-agelastatin C] | > 10 µM | no activity; also recorded: completely abolishes activity |  |
| 0.24 ± 0.033 µM | 1 ± 0.2 µM | 0.92 ± 0.16 µM | 0.631 ± 0.082 µM | 0.074 ± 0.025 µM | 0.21 ± 0.063 µM | 0.202 ± 0.015 µM | 0.54 ± 0.12 µM | 0.46 ± 0.24 µM | O=C1N[C@H]2[C@@H]3NC(=O)c4ccc(Br)n4[C@@H]3C[C@@]2(O)N1 [(−)-4, (−)-agelastatin D] | 2.75 ± 0.6 µM |  | activity against U-937 cells (in words) (U-937, lymphoma; 48-hour exposure): reasonable activity; activity against BT549 cells (in words) (BT549, breast carcinoma; 48-hour exposure): modest activity; activation of procaspase-3 to caspase-3 and cleavage of PARP-1 (U-937 cells [8]): induced dose-dependent activation of procaspase-3 to active caspase-3, and cleavage of PARP-1; phosphatidylserine exposure / PI inclusion (apoptosis) (U-937 cells [9]): induced dose-dependent apoptosis; cell cycle arrest (U-937 cells [10]): dose-dependent G2/M cell cycle arrest; tubulin fluorescence (tubulin dynamics within cells) [11]: no change in tubulin fluorescence |
| > 10 µM | > 10 µM | > 10 µM | > 10 µM | > 10 µM | > 10 µM | > 10 µM | > 10 µM | > 10 µM | O=C1N[C@H]2[C@@H]3NC(=O)c4cc(Br)c(Br)n4[C@@H]3C[C@@]2(O)N1 [(−)-6, (−)-agelastatin F] | > 10 µM | no activity |  |
|  |  |  |  |  |  |  |  |  | CC(=O)O[C@H]1C(=O)[C@@]2(C)[C@H]([C@H](OC(=O)c3ccccc3)[C@]3(O)C[C@H](OC(=O)[C@H](O)[C@@H](NC(=O)c4ccccc4)c4ccccc4)C(C)=C1C3(C)C)[C@]1(OC(C)=O)CO[C@@H]1C[C@@H]2O [Taxol, reference compound] |  |  | tubulin fluorescence (tubulin dynamics within cells) [11]: heightened |
| 1.06 ± 0.16 µM | 4.8 ± 1.2 µM | > 10 µM | 4.8 ± 1.1 µM | 0.29 ± 0.2 µM | 0.75 ± 0.44 µM | 0.46 ± 0.28 µM | 2.4 ± 1 µM | 1.07 ± 0.42 µM | (−)-agelastatin B [(−)-2] | > 10 µM | weak activity |  |
| > 10 µM | > 10 µM | > 10 µM | > 10 µM |  |  |  |  |  | (−)-dehydroagelastatin A [(−)-51] | > 10 µM | none |  |
| > 10 µM | > 10 µM | > 10 µM | > 10 µM |  |  |  |  |  | (−)-di-epi-agelastatin C [(−)-52] | > 10 µM | none |  |

| Molecule | IC50 (U-937, lymphoma; 48-hour exposure) | IC50 (HeLa, cervical carcinoma) | IC50 [1] | IC50 (BT549, breast carcinoma; 48-hour exposure) | IC50 [4] | IC50 [5] | IC50 [6] | IC50 [7] | IC50 (CA46, Burkitt’s lymphoma) | IC50 [2] | activity against the cell lines of Table 3 (in words) [3] | also measured |
| --- | --- | --- | --- | --- | --- | --- | --- | --- | --- | --- | --- | --- |
| CN1C(=O)N[C@H]2[C@@H]3NC(=O)c4ccc(Br)n4[C@@H]3C[C@]21O [(−)-1, (−)-agelastatin A] | 0.067 ± 0.003 µM | 0.708 ± 0.09 µM | 1.05 ± 0.14 µM | 0.278 ± 0.076 µM | 0.02 ± 0.002 µM | 0.074 ± 0.007 µM | 0.02 ± 0.003 µM | 0.138 ± 0.066 µM | 0.187 ± 0.071 µM | 1.11 ± 0.35 µM | highest potency in all cell lines tested | enhanced activity in U-937 relative to the other cell lines (U-937, lymphoma; 48-hour IC50 comparison): 20 ×; enhanced activity in BT549 relative to the other cell lines (BT549, breast carcinoma; 48-hour IC50 comparison): 4 ×; concentration without effect on normal red blood cells (human erythrocytes; hemolysis after 2 h): > 333 µM; hemolytic activity (nonspecific hemolysis of red blood cells) (human erythrocytes; tested at 333 μM, 2 h): none; activation of procaspase-3 to caspase-3 and cleavage of PARP-1 (U-937 cells [8]): induced dose-dependent activation of procaspase-3 to active caspase-3, and cleavage of PARP-1; phosphatidylserine exposure / PI inclusion (apoptosis) (U-937 cells [9]): induced dose-dependent apoptosis; cell cycle arrest (U-937 cells [10]): dose-dependent G2/M cell cycle arrest; tubulin fluorescence (tubulin dynamics within cells) [11]: no change in tubulin fluorescence; inhibition of glycogen synthase kinase-3β [12]: moderately inhibits; cell cycle arrest (cells): arrest in the G2/M-phase of the cell cycle; anti-neoplastic activity against multiple tumor cell lines [13]: modest anti-neoplastic activity; penetration into CNS compartments [14]: able to penetrate into CNS compartments; toxicity towards anthropods (anthropods): exhibits toxicity |
| CO[C@@]12C[C@@H]3[C@@H](NC(=O)c4ccc(Br)n43)[C@@H]1NC(=O)N2C [(−)-5, (−)-agelastatin E] | 2.56 ± 0.13 µM | 8.6 ± 0.81 µM | > 10 µM | 6.9 ± 2.5 µM | 0.83 ± 0.37 µM | 1.5 ± 0.33 µM | 1.41 ± 0.53 µM | 4.6 ± 3.6 µM | 2.45 ± 0.95 µM | > 10 µM | weak activity | reduction in anticancer potency relative to (−)-agelastatin A (1) ([3]; comparison of 48-hour IC50 values): > 10 fold |
| (−)-O-methyl-di-epi-agelastatin A [(−)-50] | > 10 µM | > 10 µM | > 10 µM | > 10 µM |  |  |  |  |  | > 10 µM | none |  |

Reference: publication PMC3920459 (The Journal of organic chemistry, 2013)
